Blank lines part the entries; values can stand above or below the compound they belong to.
Columns and labels:
Rattus norvegicus [1] = assay: Evaluated for the distribution of radioactivity in tissues of female Fischer rats liver after 60 minutes intravenous administration; dose/g, range 0.73-1.19; assay type: ADME, organism-based; details: in vivo, 1 h
Procedure, shortened: (§1)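 Female Fischer 344 rats (10-12 weeks, 170-200 g), fed ad libitum, got a single iv tail-vein injection under ether anaesthesia of the 125I-labelled cation (2.85-8.38 μCi). The tracer was dissolved in Me2SO, diluted with saline to 1% Me2SO and filtered. At the set times rats were killed by cervical fracture and blood taken by cardiac puncture. Organs were rinsed, blotted, weighed and gamma-counted against injectate standards. Results are %dose/g, mean and range, n=5. Thyroid weight was taken as 7.5 mg/100 g body weight.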

Rattus norvegicus [2] = assay: Evaluated for the distribution of radioactivity in tissues of female Fischer rats lungs after 60 minutes intravenous administration; dose/g, range 0.81-1.13; assay type: ADME, organism-based, Lung; details: in vivo, 1 h; procedure, shortened: as §1
Rattus norvegicus [3] = assay: Evaluated for the distribution of radioactivity in tissues of female Fischer rats liver after 5 minutes intravenous administration; dose/g, range 3.12-4.56; assay type: ADME, organism-based; details: in vivo; procedure, shortened: as §1
Rattus norvegicus [4] = assay: Evaluated for the distribution of radioactivity in tissues of female Fischer rats kidneys after 60 minutes intravenous administration; dose/g, range 4.62-5.60; assay type: ADME, organism-based, Kidney; details: in vivo, 1 h
Rattus norvegicus [5] = assay: Evaluated for the distribution of radioactivity in tissues of female Fischer rats kidneys after 5 minutes intravenous administration; dose/g, range 14.4-20.1; assay type: ADME, organism-based, Kidney; details: in vivo
Rattus norvegicus [6] = assay: Evaluated for the distribution of radioactivity in tissues of female Fischer rats liver after 30 minutes intravenous administration; dose/g, range 1.51-2.23; assay type: ADME, organism-based; details: in vivo, 0.5 h
Rattus norvegicus [7] = assay: Evaluated for the distribution of radioactivity in tissues of female Fischer rats thyroid after 60 minutes intravenous administration; dose/g, range 35-53; assay type: ADME, organism-based, Thyroid gland; details: in vivo, 1 h; procedure, shortened: as §1
Rattus norvegicus [8] = assay: Evaluated for the distribution of radioactivity in tissues of female Fischer rats blood after 60 minutes intravenous administration; dose/g, range 0.13-0.15; assay type: ADME, organism-based; details: in vivo, 1 h
Rattus norvegicus [9] = assay: Evaluated for the distribution of radioactivity in tissues of female Fischer rats thyroid after 30 minutes intravenous administration; dose/g, range 19-24; assay type: ADME, organism-based, Thyroid gland; details: in vivo, 0.5 h; procedure, shortened: as §1
Rattus norvegicus [10] = assay: Evaluated for the distribution of radioactivity in tissues of female Fischer rats blood after 5 minutes intravenous administration; dose/g, range 0.40-0.45; assay type: ADME, organism-based; details: in vivo
Rattus norvegicus [11] = assay: Evaluated for the distribution of radioactivity in tissues of female Fischer rats thyroid after 5 minutes intravenous administration; dose/g, range 13-18; assay type: ADME, organism-based, Thyroid gland; details: in vivo; procedure, shortened: as §1
Rattus norvegicus [12] = assay: Evaluated for the distribution of radioactivity in tissues of female Fischer rats lungs after 5 minutes intravenous administration; dose/g, range 0.96-1.35; assay type: ADME, organism-based, Lung; details: in vivo; procedure, shortened: as §1
Rattus norvegicus [13] = assay: Evaluated for the distribution of radioactivity in tissues of female Fischer rats heart after 60 minutes intravenous administration; dose/g, range 1.93-3.58; assay type: ADME, organism-based; details: in vivo, 1 h
Rattus norvegicus [14] = assay: Evaluated for the distribution of radioactivity in tissues of female Fischer rats heart after 5 minutes intravenous administration.; dose/g, range 2.20-2.97; assay type: ADME, organism-based; details: in vivo
Rattus norvegicus [15] = assay: Evaluated for the distribution of radioactivity in tissues of female Fischer rats lungs after 30 minutes intravenous administration; dose/g, range 0.83-1.21; assay type: ADME, organism-based, Lung; details: in vivo, 0.5 h; procedure, shortened: as §1
Rattus norvegicus [16] = assay: Evaluated for the distribution of radioactivity in tissues of female Fischer rats blood after 30 minutes intravenous administration; dose/g, range 0.19-0.24; assay type: ADME, organism-based; details: in vivo, 0.5 h
Rattus norvegicus [17] = assay: Evaluated for the distribution of radioactivity in tissues of female Fischer rats kidneys after 30 minutes intravenous administration; dose/g, range 7.21-7.95; assay type: ADME, organism-based, Kidney; details: in vivo, 0.5 h
Rattus norvegicus [18] = assay: Evaluated for the distribution of radioactivity in tissues of female Fischer rats heart after 30 minutes intravenous administration; dose/g, range 1.39-2.43; assay type: ADME, organism-based; details: in vivo, 0.5 h
Rattus norvegicus [19] = assay: Evaluated for the distribution of radioactivity in tissues of female Fischer rats blood after 30 minutes intravenous administration; dose/g, range 0.07-0.09; assay type: ADME, organism-based; details: in vivo, 0.5 h
Rattus norvegicus [20] = assay: Evaluated for the distribution of radioactivity in tissues of female Fischer rats liver after 60 minutes intravenous administration; dose/g, range 1.08-2.31; assay type: ADME, organism-based; details: in vivo, 1 h; procedure, shortened: as §1
Rattus norvegicus [21] = assay: Evaluated for the distribution of radioactivity in tissues of female Fischer rats heart after 60 minutes intravenous administration; dose/g, range 1.05-1.57; assay type: ADME, organism-based; details: in vivo, 1 h
Rattus norvegicus [22] = assay: Evaluated for the distribution of radioactivity in tissues of female Fischer rats kidneys after 60 minutes intravenous administration; dose/g, range 0.17-0.25; assay type: ADME, organism-based, Kidney; details: in vivo, 1 h
Rattus norvegicus [23] = assay: Evaluated for the distribution of radioactivity in tissues of female Fischer rats liver after 5 minutes intravenous administration; dose/g, range 4.12-6.30; assay type: ADME, organism-based; details: in vivo; procedure, shortened: as §1
Rattus norvegicus [24] = assay: Evaluated for the distribution of radioactivity in tissues of female Fischer rats thyroid after 5 minutes intravenous administration; dose/g, range 5-8; assay type: ADME, organism-based, Thyroid gland; details: in vivo; procedure, shortened: as §1
Rattus norvegicus [25] = assay: Evaluated for the distribution of radioactivity in tissues of female Fischer rats heart after 30 minutes intravenous administration; dose/g, range 0.95-1.44; assay type: ADME, organism-based; details: in vivo, 0.5 h
Rattus norvegicus [26] = assay: Evaluated for the distribution of radioactivity in tissues of female Fischer rats blood after 60 minutes intravenous administration; dose/g, range 0.08-0.09; assay type: ADME, organism-based; details: in vivo, 1 h
Rattus norvegicus [27] = assay: Evaluated for the distribution of radioactivity in tissues of female Fischer rats kidneys after 30 minutes intravenous administration; dose/g, range 0.24-0.31; assay type: ADME, organism-based, Kidney; details: in vivo, 0.5 h
Rattus norvegicus [28] = assay: Evaluated for the distribution of radioactivity in tissues of female Fischer rats blood after 5 minutes intravenous administration; dose/g, range 0.10-0.14; assay type: ADME, organism-based; details: in vivo
Rattus norvegicus [29] = assay: Evaluated for the distribution of radioactivity in tissues of female Fischer rats lungs after 30 minutes intravenous administration.; dose/g, range 0.34-0.47; assay type: ADME, organism-based, Lung; details: in vivo, 0.5 h; procedure, shortened: as §1
Rattus norvegicus [30] = assay: Evaluated for the distribution of radioactivity in tissues of female Fischer rats heart after 5 minutes intravenous administration; dose/g, range 0.90-1.46; assay type: ADME, organism-based; details: in vivo
Rattus norvegicus [31] = assay: Evaluated for the distribution of radioactivity in tissues of female Fischer rats lungs after 60 minutes intravenous administration; dose/g, range 0.28-0.33; assay type: ADME, organism-based, Lung; details: in vivo, 1 h; procedure, shortened: as §1
Rattus norvegicus [32] = assay: Evaluated for the distribution of radioactivity in tissues of female Fischer rats thyroid after 30 minutes intravenous administration; dose/g, range 4-7; assay type: ADME, organism-based, Thyroid gland; details: in vivo, 0.5 h; procedure, shortened: as §1
Rattus norvegicus [33] = assay: Evaluated for the distribution of radioactivity in tissues of female Fischer rats lungs after 5 minutes intravenous administration; dose/g, range 0.51-0.66; assay type: ADME, organism-based, Lung; details: in vivo; procedure, shortened: as §1
Rattus norvegicus [34] = assay: Evaluated for the distribution of radioactivity in tissues of female Fischer rats thyroid after 60 minutes intravenous administration; dose/g, range 5-12; assay type: ADME, organism-based, Thyroid gland; details: in vivo, 1 h; procedure, shortened: as §1
Rattus norvegicus [35] = assay: Evaluated for the distribution of radioactivity in tissues of female Fischer rats liver after 30 minutes intravenous administration; dose/g, range 2.30-3.12; assay type: ADME, organism-based; details: in vivo, 0.5 h
Rattus norvegicus [36] = assay: Evaluated for the distribution of radioactivity in tissues of female Fischer rats kidneys after 5 minutes intravenous administration; dose/g, range 4.78-9.72; assay type: ADME, organism-based, Kidney; details: in vivo

- Distribution (Rattus norvegicus [1]): 0.93%
- Distribution (Rattus norvegicus [2]): 0.95%
- Distribution (Rattus norvegicus [3]): 3.72%
- Distribution (Rattus norvegicus [4]): 5.15%
- Distribution (Rattus norvegicus [5]): 17.54%
- Distribution (Rattus norvegicus [6]): 1.84%
- Distribution (Rattus norvegicus [7]): 41%
- Distribution (Rattus norvegicus [8]): 0.14%
- Distribution (Rattus norvegicus [9]): 21%
- Distribution (Rattus norvegicus [10]): 0.42%
- Distribution (Rattus norvegicus [11]): 16%
- Distribution (Rattus norvegicus [12]): 1.18%
- Distribution (Rattus norvegicus [13]): 2.73%
- Distribution (Rattus norvegicus [14]): 2.51%
- Distribution (Rattus norvegicus [15]): 1.05%
- Distribution (Rattus norvegicus [16]): 0.22%
- Distribution (Rattus norvegicus [17]): 7.51%
- Distribution (Rattus norvegicus [18]): 1.95%
SMILES: CCCCCCCC[P+](C)(C)CCC/C=C/I.[I-]

- Distribution (Rattus norvegicus [19]): 0.08%
- Distribution (Rattus norvegicus [20]): 1.55%
- Distribution (Rattus norvegicus [21]): 1.21%
- Distribution (Rattus norvegicus [22]): 0.21%
- Distribution (Rattus norvegicus [23]): 5.16%
- Distribution (Rattus norvegicus [24]): 6%
- Distribution (Rattus norvegicus [25]): 1.11%
- Distribution (Rattus norvegicus [26]): 0.09%
- Distribution (Rattus norvegicus [27]): 0.27%
- Distribution (Rattus norvegicus [28]): 0.12%
- Distribution (Rattus norvegicus [29]): 0.39%
- Distribution (Rattus norvegicus [30]): 1.12%
- Distribution (Rattus norvegicus [31]): 0.29%
- Distribution (Rattus norvegicus [32]): 5%
- Distribution (Rattus norvegicus [33]): 0.57%
- Distribution (Rattus norvegicus [34]): 9%
- Distribution (Rattus norvegicus [35]): 2.76%
- Distribution (Rattus norvegicus [36]): 7.46%
SMILES: CC[N+](CC)(CC)CCC/C=C/I.[I-]
